Data on 97 compounds can be found in ChEMBL document CHEMBL4513216, “Probing the Open Global Health Chemical Diversity Library for Multistage-Active Starting Points for Next-Generation Antimalarials” (ACS Infect Dis, 2020).

Structures are written as SMILES.

The nature of the series: Toxicity liver stage against HepG2, at 10uM. It counts as cell-based. Details: test concentration 10 uM, cell line HepG2-A16-CD81EGFP. Particulars: human, HepG2-A16-CD81EGFP cells; read-out: INHIBITION
The gist of the method:
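Uninfected HepG2-A16-CD81EGFP cells, 3 × 10^3 per well, 1536-well, plated on prespotted compound at 10 μM final, parasite-free screening media added to match infected plates; puromycin 10 μM positive, DMSO 0.5% negative; run in parallel with 48 h PbLuc assay at 37 °C, 5% CO2; viability by CellTiter-Glo luminescence, normalized to controls.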
Consider `Cc1ccc(NC2CCN(C(=O)c3cc4c(s3)CCC4)CC2)nn1`, for which the cytotoxicity at 10 µM was -3.48%. Then `COc1nc(N2CCN(C(C)=O)CC2)ncc1Br`, with 0.27%; and `CCN(C)C[C@@H]1CN(S(=O)(=O)c2cccc(Cl)c2)C[C@@H]1CO`, with -8.3%. On to `Cc1nnc2ccc(N3CCC(C(=O)Nc4nccs4)CC3)nn12`, for which the cytotoxicity at 10 µM is 3.89%.

As to `COCC(=O)N1CCN(C(=O)c2cccs2)C[C@H]1C(=O)OC`, the cytotoxicity at 10 µM is -0.655%. For `O=C(CN1CCCC(c2ccn[nH]2)C1)Nc1nncs1` (configuration not stated), the cytotoxicity at 10 µM is -43.9%.

`Cc1cccc(C(=O)NCCCN2CCN(c3ccccc3)CC2)c1`: the cytotoxicity at 10 µM was 7.67%. On to `Cc1cn2c(n1)CCC(NC(=O)c1ccc(CS(C)(=O)=O)cc1)C2` (configuration not stated), for which the cytotoxicity at 10 µM was -2.19%. On to `Cc1nn(C)c2c(=O)n(C)c(NCC3CCCO3)nc12` (configuration not stated), for which the cytotoxicity at 10 µM is 0.186%. `Cc1nccc(C2CCCCN2Cc2cccc(F)c2)n1` (configuration not stated): the cytotoxicity at 10 µM is -11.6%. For the compound `CCn1cnnc1CNC(=O)Cc1ccc2c(c1)OCCO2`, the cytotoxicity at 10 µM was -3.27%. Turning to `Cc1noc(CCCC(=O)NC(C)c2nnc3n2CCCCC3)n1` (configuration not stated), the cytotoxicity at 10 µM was 3.21%. Take `CC(=O)N1CCCC(c2ccc(C(N)=O)cn2)C1` (configuration not stated): the cytotoxicity at 10 µM turned out to be 5.07%. Consider `CC(C)CN(Cc1ccccn1)Cc1ccccc1OCC(=O)O`, for which the cytotoxicity at 10 µM is -12.7%.

As to `Cc1cccc2c1cnn2CCCNC(=O)c1cnn(C)c1`, the cytotoxicity at 10 µM was found to be 6.75%. For `CN1CCCN(C(=O)c2cc3c(s2)CCN3C(=O)C2CC2)CC1`, the cytotoxicity at 10 µM worked out at 6.74%.

Regarding `CN1CC(=O)N(c2ccsc2)CC12CCN(C(=O)c1ccccc1)C2` (configuration not stated), the cytotoxicity at 10 µM was -0.516%. Consider `Cc1ccc(S(N)(=O)=O)cc1C(=O)N1C[C@@H](CN(C)C)[C@@H](CO)C1`, for which the cytotoxicity at 10 µM is -0.187%.

In the case of `CC(NC(=O)c1cccnc1N(C)C)c1ccccc1Cl` (configuration not stated), the cytotoxicity at 10 µM was -4.97%. As to `Cc1nc(CCNC(=O)NCc2cccc(N(C)C)n2)cs1`, the cytotoxicity at 10 µM is 12%. In the case of `CN1CCN(C2CCN(C(=O)CCC3CCCC3)CC2)CC1`, the cytotoxicity at 10 µM was determined as 6.35%. In the case of `O=C([C@H]1C[C@H]2OCC[C@H]2N(C(=O)C2CCOCC2)C1)N1CCCCO1`, the cytotoxicity at 10 µM is -8.28%. As to `CCCOC1CCCN(Cc2nc(-c3ccc(F)cc3F)oc2C)C1` (configuration not stated), the cytotoxicity at 10 µM was -51.1%. As to `O=C(c1cnc(NCCC2CCCO2)c(Cl)c1)N1CCCCC1` (configuration not stated), the cytotoxicity at 10 µM was -2.01%. Under `CC(C)Cc1ncc2c(n1)CN(C(=O)c1ccc(Cn3ccnc3)o1)C2` stands 3.09%; under `CC(=O)NCCCNC(=O)N1CCN(c2cc(F)ccc2F)CC1`, -5.14%; under `CCOC(C)c1noc(CN2CCN(Cc3cccnc3)CC2)n1` (configuration not stated), -4.55%. Take `CCN(C)C(=O)c1cccc(S(=O)(=O)NCCc2csc(N)n2)c1`: the cytotoxicity at 10 µM is -45.2%.

For the compound `CCN1CCN(c2ccc(CNC(=O)c3cnn(C)c3C)cn2)CC1`, the cytotoxicity at 10 µM is -11.1%. As to `Cc1occc1C(=O)N1C[C@@H]2CCCO[C@@H]2[C@H](NS(C)(=O)=O)C1`, the cytotoxicity at 10 µM was -95.3%. As to `Cc1ccc(CCNC(=O)Nc2cc(C(F)(F)F)c[nH]c2=O)o1`, the cytotoxicity at 10 µM is -11.9%. On to `Cc1ccc2c(c1)C(NC1CCN(C)CC1)CCCO2` (configuration not stated), for which the cytotoxicity at 10 µM is -8.2%. Under `COc1ccc(CN(Cc2cnc(N)nc2)CC2CCCO2)c(OC)c1` (configuration not stated) stands -0.438%; under `Cc1ccc(C(C)NC(=O)Nc2ccccc2CN2CCOCC2)o1` (configuration not stated), 3.25%; under `CC(C)(CO)CNC(=O)c1cc(-c2cc[nH]n2)n2ccccc12`, 20%. As to `CCO[C@@H]1CO[C@@]2(CCN(Cc3ccc4c(c3)OCO4)C2)C1`, the cytotoxicity at 10 µM is 5.53%. Turning to `NC(=O)N1CCCC(C(=O)NCCc2nc(Cc3ccccc3)no2)C1` (configuration not stated), the cytotoxicity at 10 µM came out at 8.5%.

In the case of `Cc1cccc2c1C(=O)NC(c1cnc(C3CCC3)s1)N2` (configuration not stated), the cytotoxicity at 10 µM was -3.33%. Under `O=C(c1ncccn1)N1C[C@@H]2COC[C@]2(COCc2cccnc2)C1` stands -1.9%. Under `CN(C)CCO[C@H]1CN(Cc2ccoc2)[C@@H]2COC[C@H]12` stands -1.23%; under `c1ccc(CN2CCC3(CC2)Nc2ccccc2CO3)cc1`, -0.719%; under `Cc1cc(N2CCC(N(C)Cc3cccnc3)C2=O)n(C)n1` (configuration not stated), -9.98%.

As for `O=C(Nc1ccccn1)C1CCN(Cc2cc3c(cc2O)OCO3)CC1`, the cytotoxicity at 10 µM came out at 7.19%.

Regarding `Cc1cnc(CN2CCN(c3ccc4nncn4n3)C(C)C2)cn1` (configuration not stated), the cytotoxicity at 10 µM was -2.21%. Then `O=S(=O)(N1CCCC1)N1C[C@@H](c2cccc(F)c2)[C@@H]2NCCCCC[C@H]21`, with -25%; and `CCn1cc(S(=O)(=O)N2CCCCCC2c2cc(C)on2)cn1` (configuration not stated), with 7.43%. For `CCOCCN1C[C@H](c2cccc(OC)c2)[C@@H](N)C1`, the cytotoxicity at 10 µM was -0.786%. Consider `CC(C)N1c2sc(-c3ccsc3)nc2CC1C(=O)NC1CCCC1` (configuration not stated), for which the cytotoxicity at 10 µM turned out to be 9.1%. As for `CN1CCC(N2CCN(C(C(=O)O)c3cccc4c3OCC4)CC2)CC1` (configuration not stated), the cytotoxicity at 10 µM turned out to be 11%.

Consider `CN(Cc1c(F)cccc1Cl)C(=O)Nc1cnn(CC(N)=O)c1`, for which the cytotoxicity at 10 µM is -6.39%.

For `Cn1cnc2nc3n(c2c1=O)CCC3`, the cytotoxicity at 10 µM is -0.409%.

For `COCCNC(=O)C1CN(Cc2cccnc2)Cc2ccnn2C1` (configuration not stated), the cytotoxicity at 10 µM was -76.1%.

As for `Fc1ccccc1CC1CCN(Cc2cscn2)CC1`, the cytotoxicity at 10 µM was -5.71%. For the compound `O=C(CC1CCCO1)NCCCC(=O)Nc1ccc(Cl)cc1` (configuration not stated), the cytotoxicity at 10 µM was determined as 2.91%. Consider `Cc1c(Cl)cccc1N1CC(c2nnc(N)s2)CC1=O` (configuration not stated), for which the cytotoxicity at 10 µM stood at 7.38%.

As for `CCc1noc(C(C)N2CCN(CC(C)C)CC2)n1` (configuration not stated), the cytotoxicity at 10 µM is -4.05%.

Take `CNC(=O)c1cnc(C=Cc2ccc(O)c(OC)c2)s1`: the cytotoxicity at 10 µM was found to be 0.23%. In the case of `CCCS(=O)(=O)NCCc1ncc(C)s1`, the cytotoxicity at 10 µM was -9.31%. For `CCn1c(C)nnc1Sc1nn2cc(C)nc2s1`, the cytotoxicity at 10 µM was -1.99%. On to `Cc1ccc(CN2C[C@@H]3CCCO[C@@H]3[C@H](N(C)Cc3ccco3)C2)o1`, for which the cytotoxicity at 10 µM was 6.43%. As to `CC(Cc1ccccc1Cl)NC(=O)Nc1cnn(CC(N)=O)c1` (configuration not stated), the cytotoxicity at 10 µM is -4.23%.

Turning to `c1csc(-c2nc(CNC3CCc4ncnn4C3)cs2)c1` (configuration not stated), the cytotoxicity at 10 µM was 2.07%. Turning to `Cc1csc(C(C#N)C(=O)Nc2ccccc2)n1` (configuration not stated), the cytotoxicity at 10 µM was found to be 12.6%. Turning to `CC(C)COC(=O)N1CCCN(C(C)c2nnc(CC(C)C)o2)CC1` (configuration not stated), the cytotoxicity at 10 µM came to 8.69%. Turning to `Cc1cc(C)n(-c2ccc(N3CCC4(CC3)OCC(C)O4)nc2)n1` (configuration not stated), the cytotoxicity at 10 µM was -1.39%. Consider `O=S(=O)(C1CC1)N1CCC2(COCc3cnc(-c4cccnc4)nc32)C1` (configuration not stated), for which the cytotoxicity at 10 µM was -115%.

As for `Cc1cc(CN2CCN(C(=O)NC(C)c3cccs3)CC2)on1` (configuration not stated), the cytotoxicity at 10 µM was -7.72%.

Consider `Cc1ncoc1C(=O)N1CCOC(CCCC(C)C)C1` (configuration not stated), for which the cytotoxicity at 10 µM worked out at 8.29%. Under `Fc1ccc(CC2CCN(Cc3cscn3)CC2)cc1` stands -7.27%; under `CCOCCNC(=O)CCC1CCCO1` (configuration not stated), -122%; under `O=C1NCCN(CC2CC2)C12CCN(Cc1ccc3c(c1)OCO3)CC2`, -1.06%.

As to `Cc1nn(C)c2cn(C(C)C(=O)NCc3cccc(F)c3)nc12` (configuration not stated), the cytotoxicity at 10 µM was 6.61%. As for `CC(C)c1nnc(NC(=O)NCc2ccnc(N(C)C)c2)s1`, the cytotoxicity at 10 µM was 7.29%. With `CCOc1cc(NC(=O)NCCn2cnnc2CC)ccc1C`, the cytotoxicity at 10 µM was -7.37%. As to `CCc1c(C)nc2n(c1=O)CC(C(=O)Nc1ccccc1F)CS2` (configuration not stated), the cytotoxicity at 10 µM is 1.57%. With `O=C(NCC1CCOC1)c1cc(-c2ccccc2Cl)[nH]n1` (configuration not stated), the cytotoxicity at 10 µM was -3.11%. For the compound `COc1c(C2CCCN2C(=O)c2ccnc(C)n2)c(C)nn1C` (configuration not stated), the cytotoxicity at 10 µM is -12%. As to `O=C(CCCc1ccccn1)N1CCSC2(CCCCC2)C1`, the cytotoxicity at 10 µM was -3.71%. Consider `Cc1nnc2n1CCN(CCC(=O)Nc1sccc1C#N)C2`, for which the cytotoxicity at 10 µM is -2.28%. `COc1ccc(-c2ccnc(N)c2)c(OC)c1`: the cytotoxicity at 10 µM came out at 17.6%. Then `CNC(=O)C1CCCN(c2nc3c(-c4ccccc4)csc3c(=O)[nH]2)C1` (configuration not stated), with -1.03%; and `Cn1nc(CNC(=O)c2ccc(Cl)cc2)c2c1CCOC2`, with 5.86%. Under `COc1cccc(N2CCN(Cc3nccn3C(C)C)CC2=O)c1` stands 1.85%. Under `CS(=O)(=O)NCc1cncc2c1CCN(CC1CCOC1)C2` (configuration not stated) stands 12.7%. Regarding `CCOc1ccccc1C(=O)Nc1cccc(C[S+](C)[O-])c1C` (configuration not stated), the cytotoxicity at 10 µM is -4.35%.

Regarding `CC(CCc1cccc(F)c1)NC(=O)NCc1ncnn1C` (configuration not stated), the cytotoxicity at 10 µM amounted to 12.2%. As to `O=C(NCc1nnc2n1CCCC2)N1CCc2sccc2C1`, the cytotoxicity at 10 µM was -9.78%. Then `O=C(c1ccc[nH]1)N1CCc2ncc(Cn3cccn3)n2CC1`, with -0.469%; and `COCCN1C(=O)C[C@@H]2[C@H]1CCN2C(=O)c1ccc[nH]1`, with -1.34%. As for `CN(C)CC(=O)N1Cc2nc(C(=O)NCc3ccncc3)oc2C1`, the cytotoxicity at 10 µM is -8.58%. Regarding `O=C(NCc1nnc2n1CCC2)N(Cc1ccco1)C1CC1`, the cytotoxicity at 10 µM is -6.11%. Regarding `COc1ccccc1OC1CN(C(=O)C(c2ccc(F)cc2)N(C)C)C1` (configuration not stated), the cytotoxicity at 10 µM amounted to 1.42%. Under `CN(C)C(=O)N[C@@H]1CN(S(C)(=O)=O)[C@@H]2CCCO[C@@H]21` stands 2.62%. Turning to `O=C(Nc1nccs1)NC1CCN(Cc2ccccc2)C1` (configuration not stated), the cytotoxicity at 10 µM is -9.93%.

Take `CC(C)(C)c1cc(=O)n2c(n1)SCC(C(=O)NCc1ccco1)C2` (configuration not stated): the cytotoxicity at 10 µM was -15.1%. Then `CCCN(CCC)Cc1nnsc1Cl`, with 10.3%; and `CN1CCC[C@H]1c1nc(-c2cncnc2N)no1`, with 2.6%.
